ChEMBL document CHEMBL5329156, “Discovery and development of novel substituted monohydrazides as potent antifungal agents” (RSC Med Chem, 2023)
The source made the active and inactive calls.

Experiments:
Candida albicans [1] = test: Antifungal activity against Candida albicans ATCC 10231 assessed as fungal growth inhibition by double dilution method; type: functional
Summary of the method: (§1)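 Broth microdilution after CLSI M27-A3/M38-A2 with minor changes. Single colony grown overnight in YPD at 35 °C, 200 rpm. Compound final range 0.06-31.3 µg/mL; incubated 48 h at 35 °C.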

Candida albicans [2] = test: Antifungal activity against Candida albicans ATCC 64124 assessed as fungal growth inhibition by double dilution method; type: functional
Summary of the method: (§2)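 Broth microdilution after CLSI M27-A3/M38-A2 with minor modifications. A single colony was grown overnight in YPD at 35 °C with shaking at 200 rpm. Cells were mixed 1:1 with compound (final 0.06-31.3 µg/mL, from DMSO stocks) and incubated 48 h at 35 °C.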

Candida albicans [3] = test: Antifungal activity against itraconazole/fluconazole susceptible Candida albicans ATCC MYA-2876 assessed as fungal growth inhibition by double dilution method; type: functional; summary of the method: as §2
Candida albicans [4] = test: Antifungal activity against itraconazole/fluconazole resistant Candida albicans ATCC 90819 assessed as fungal growth inhibition by double dilution method; type: functional; summary of the method: as §2
Candida albicans [5] = test: Antifungal activity against itraconazole/fluconazole susceptible Candida albicans ATCC MYA-2310 assessed as fungal growth inhibition by double dilution method; type: functional; summary of the method: as §2
Candida albicans [6] = test: Antifungal activity against itraconazole/fluconazole resistant Candida albicans ATCC MYA-1237 assessed as fungal growth inhibition by double dilution method; type: functional; summary of the method: as §2
Candida albicans [7] = test: Antifungal activity against itraconazole/fluconazole resistant Candida albicans ATCC MYA-1003 assessed as fungal growth inhibition by double dilution method; type: functional; summary of the method: as §2
Nakaseomyces glabratus [8] = test: Antifungal activity against Candida glabrata ATCC 2001 assessed as fungal growth inhibition by double dilution method; type: functional; summary of the method: as §1
Pichia kudriavzevii [9] = test: Antifungal activity against Pichia kudriavzevii ATCC 6258 assessed as fungal growth inhibition by double dilution method; type: functional; summary of the method: as §1
Nakaseomyces glabratus [10] = test: Antifungal activity against Candida glabrata ATCC 22019 assessed as fungal growth inhibition by double dilution method; type: functional; summary of the method: as §1
[Candida] auris [11] = Antifungal activity against Candida auris AR Bank # 0384 assessed as fungal growth inhibition by double dilution method; type: functional; conditions: Candidozyma auris; summary of the method: as §1
[Candida] auris [12] = Antifungal activity against Candida auris AR Bank # 0390 assessed as fungal growth inhibition by double dilution method; type: functional; conditions: Candidozyma auris; summary of the method: as §1
Cryptococcus neoformans = test: Antifungal activity against Cryptococcus neoformans ATCC MYA-895 assessed as fungal growth inhibition by double dilution method; type: functional; summary of the method: as §1
Aspergillus terreus = test: Antifungal activity against Aspergillus terreus ATCC MYA-3633 assessed as fungal growth inhibition by double dilution method; type: functional
Aspergillus fumigatus [13] = test: Antifungal activity against Aspergillus fumigatus NRRL 163 assessed as fungal growth inhibition by double dilution method; type: functional
Aspergillus flavus = test: Antifungal activity against Aspergillus flavus ATCC MYA-3631 assessed as fungal growth inhibition by double dilution method; type: functional
Aspergillus nidulans = test: Antifungal activity against Aspergillus nidulans ATCC 38163 assessed as fungal growth inhibition by double dilution method; type: functional
Aspergillus fumigatus [14] = test: Antifungal activity against Aspergillus fumigatus NRRL 5109 assessed as fungal growth inhibition by double dilution method; type: functional
Aspergillus fumigatus [15] = test: Antifungal activity against Aspergillus fumigatus NRRL 6113 assessed as fungal growth inhibition by double dilution method; type: functional
[Candida] auris [16] = Antifungal activity against Candida auris AR Bank # 381 assessed as fungal growth inhibition by double dilution method; type: functional; conditions: Candidozyma auris; summary of the method: as §1
[Candida] auris [17] = Antifungal activity against Candida auris AR Bank # 382 assessed as fungal growth inhibition by double dilution method; type: functional; conditions: Candidozyma auris; summary of the method: as §1
[Candida] auris [18] = Antifungal activity against Candida auris AR Bank # 383 assessed as fungal growth inhibition by double dilution method; type: functional; conditions: Candidozyma auris; summary of the method: as §1
[Candida] auris [19] = Antifungal activity against Candida auris AR Bank # 384 assessed as fungal growth inhibition by double dilution method; type: functional; conditions: Candidozyma auris; summary of the method: as §1
[Candida] auris [20] = Antifungal activity against Candida auris AR Bank # 385 assessed as fungal growth inhibition by double dilution method; type: functional; conditions: Candidozyma auris; summary of the method: as §1
[Candida] auris [21] = Antifungal activity against Candida auris AR Bank # 386 assessed as fungal growth inhibition by double dilution method; type: functional; conditions: Candidozyma auris; summary of the method: as §1
[Candida] auris [22] = Antifungal activity against Candida auris AR Bank # 387 assessed as fungal growth inhibition by double dilution method; type: functional; conditions: Candidozyma auris; summary of the method: as §1
[Candida] auris [23] = Antifungal activity against Candida auris AR Bank # 388 assessed as fungal growth inhibition by double dilution method; type: functional; conditions: Candidozyma auris; summary of the method: as §1
[Candida] auris [24] = Antifungal activity against Candida auris AR Bank # 389 assessed as fungal growth inhibition by double dilution method; type: functional; conditions: Candidozyma auris; summary of the method: as §1
[Candida] auris [25] = Antifungal activity against Candida auris AR Bank # 390 assessed as fungal growth inhibition by double dilution method; type: functional; conditions: Candidozyma auris; summary of the method: as §1
Candida duobushaemulonii [26] = test: Antifungal activity against Candida duobushaemulonii AR Bank # 391 assessed as fungal growth inhibition by double dilution method; type: functional; conditions: Candidozyma duobushaemuli; summary of the method: as §1
Candida duobushaemulonii [27] = test: Antifungal activity against Candida duobushaemulonii AR Bank # 392 assessed as fungal growth inhibition by double dilution method; type: functional; conditions: Candidozyma duobushaemuli; summary of the method: as §1
[Candida] haemuloni [28] = Antifungal activity against Candida haemulonii AR Bank # 393 assessed as fungal growth inhibition by double dilution method; type: functional; conditions: Candidozyma haemuli; summary of the method: as §1
Candida duobushaemulonii [29] = test: Antifungal activity against Candida duobushaemulonii AR Bank # 394 assessed as fungal growth inhibition by double dilution method; type: functional; conditions: Candidozyma duobushaemuli; summary of the method: as §1
[Candida] haemuloni [30] = Antifungal activity against Candida haemulonii AR Bank # 395 assessed as fungal growth inhibition by double dilution method; type: functional; conditions: Candidozyma haemuli; summary of the method: as §1
Kodamaea ohmeri = test: Antifungal activity against Kodamaea ohmeri AR Bank # 396 assessed as fungal growth inhibition by double dilution method; type: functional; summary of the method: as §1
Pichia kudriavzevii [31] = test: Antifungal activity against Pichia kudriavzevii AR Bank # 397 assessed as fungal growth inhibition by double dilution method; type: functional; summary of the method: as §1
Clavispora lusitaniae = test: Antifungal activity against Clavispora lusitaniae AR Bank # 398 assessed as fungal growth inhibition by double dilution method; type: functional; summary of the method: as §1
Saccharomyces cerevisiae [32] = test: Antifungal activity against Saccharomyces cerevisiae AR Bank # 399 assessed as fungal growth inhibition by double dilution method; type: functional; summary of the method: as §1
Saccharomyces cerevisiae [33] = test: Antifungal activity against Saccharomyces cerevisiae AR Bank # 400 assessed as fungal growth inhibition by double dilution method; type: functional; summary of the method: as §1
J774.A1 = test: Cytotoxicity against J774A.1 cells assessed as reduction in cell viability at 31.3 microg/ml; type: toxicity, cell-based; conditions: mouse, dose 31.3 µg/ml
Summary of the method: (§3)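 Cells in DMEM with 10% FBS and 1% Pen/Strep, seeded at 10,000 cells/well and held overnight at 37 °C, 5% CO2. Compounds added at final 31.3-0.12 µg/mL (0.05% DMSO vehicle) for 24 h. Resazurin then added for 6 h; fluorescence read at ex 560/em 590. Triton X-100 1% as positive control; values normalized to vehicle. Run in quadruplicate.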

HEK293 = test: Cytotoxicity against human HEK-293 cells assessed as reduction in cell viability at 31.3 microg/ml; type: toxicity, cell-based; conditions: dose 31.3 µg/ml; summary of the method: as §3
HepG2 = test: Cytotoxicity against human HepG2 cells assessed as reduction in cell viability upto 31.3 microg/ml; type: toxicity, cell-based; conditions: dose < 31.3 µg/ml; summary of the method: as §3
Candida albicans [34] = test: Antibiofilm activity against Candida albicans ATCC 10231 assessed as reduction in biofilm production at 1.96 to 3.9 microg/ml by biofilm formation assay; type: functional, organism-based; conditions: dose 1.96-3.9 µg/ml

COc1ccc(NNC(=O)c2cnccn2)cc1
0.98 µg/mL: MIC (Candida albicans [2]) | MIC (Candida albicans [4]) | MIC (Candida albicans [6]) | MIC (Nakaseomyces glabratus [8]) | MIC (Pichia kudriavzevii [9]) | MIC (Cryptococcus neoformans) | MIC (Aspergillus nidulans) | MIC ([Candida] auris [17]) | MIC ([Candida] auris [18]) | MIC ([Candida] auris [19]) | MIC ([Candida] auris [20]) | MIC ([Candida] auris [23]) | MIC ([Candida] auris [24]) | MIC ([Candida] auris [25]) | MIC (Kodamaea ohmeri) | MIC (Clavispora lusitaniae) | MIC (Saccharomyces cerevisiae [32]) | MIC (Saccharomyces cerevisiae [33])
> 31.3 µg/mL: MIC (Aspergillus terreus) | MIC (Aspergillus flavus)
0.49 µg/mL: MIC (Candida albicans [1]) | MIC ([Candida] auris [11]) | MIC ([Candida] auris [12]) | MIC ([Candida] auris [21]) | MIC (Candida duobushaemulonii [26]) | MIC (Candida duobushaemulonii [27]) | MIC (Candida duobushaemulonii [29]) | MIC ([Candida] haemuloni [30]) | MIC (Pichia kudriavzevii [31])
Non-Toxic: Activity (J774.A1) | Activity (HEK293) | Activity (HepG2)
1.95 µg/mL: MIC (Candida albicans [3]) | MIC (Candida albicans [5]) | MIC (Candida albicans [7]) | MIC ([Candida] auris [16]) | MIC ([Candida] auris [22])
31.3 µg/mL: MIC (Aspergillus fumigatus [13]) | MIC (Aspergillus fumigatus [14]) | MIC (Aspergillus fumigatus [15])
0.24 µg/mL: MIC ([Candida] haemuloni [28])
3.9 µg/mL: MIC (Nakaseomyces glabratus [10])

O=C(NNc1ccc(F)cc1)c1ccccn1
1.95 µg/mL: MIC (Candida albicans [5]) | MIC (Candida albicans [6]) | MIC (Nakaseomyces glabratus [8]) | MIC (Nakaseomyces glabratus [10]) | MIC (Aspergillus terreus) | MIC ([Candida] auris [17]) | MIC ([Candida] auris [18]) | MIC (Clavispora lusitaniae) | MIC (Saccharomyces cerevisiae [33])
3.9 µg/mL: MIC (Candida albicans [3]) | MIC ([Candida] auris [11]) | MIC ([Candida] auris [19]) | MIC (Saccharomyces cerevisiae [32])
0.24 µg/mL: MIC (Cryptococcus neoformans) | MIC ([Candida] haemuloni [28]) | MIC (Candida duobushaemulonii [29]) | MIC (Kodamaea ohmeri) | MIC (Pichia kudriavzevii [31])
31.3 µg/mL: MIC (Aspergillus fumigatus [13]) | MIC (Aspergillus flavus)
Non-Toxic: Activity (J774.A1) | Activity (HEK293)
active: Activity (Candida albicans [34])
0.49 µg/mL: MIC (Candida albicans [7]) | MIC (Aspergillus nidulans) | MIC ([Candida] auris [21]) | MIC ([Candida] auris [24]) | MIC (Candida duobushaemulonii [26]) | MIC (Candida duobushaemulonii [27])
15.6 µg/mL: MIC (Aspergillus fumigatus [15])
0.12 µg/mL: MIC (Candida albicans [1]) | MIC (Pichia kudriavzevii [9]) | MIC ([Candida] haemuloni [30])
0.98 µg/mL: MIC (Candida albicans [2]) | MIC (Candida albicans [4]) | MIC ([Candida] auris [12]) | MIC ([Candida] auris [16]) | MIC ([Candida] auris [20]) | MIC ([Candida] auris [22]) | MIC ([Candida] auris [23]) | MIC ([Candida] auris [25])
7.8 µg/mL: MIC (Aspergillus fumigatus [14])

O=C(NNc1ccc(F)cc1F)c1cnccn1
> 31.3 µg/mL: MIC (Aspergillus fumigatus [13]) | MIC (Aspergillus fumigatus [14]) | MIC (Aspergillus fumigatus [15])
0.98 µg/mL: MIC (Candida albicans [2]) | MIC (Candida albicans [3]) | MIC (Candida albicans [4]) | MIC (Nakaseomyces glabratus [8]) | MIC ([Candida] auris [12]) | MIC (Aspergillus terreus) | MIC ([Candida] auris [18]) | MIC ([Candida] auris [20]) | MIC ([Candida] auris [25]) | MIC (Kodamaea ohmeri)
7.8 µg/mL: MIC (Aspergillus flavus) | MIC (Candida duobushaemulonii [29]) | MIC (Saccharomyces cerevisiae [32])
3.9 µg/mL: MIC (Candida albicans [5]) | MIC (Nakaseomyces glabratus [10]) | MIC ([Candida] auris [11]) | MIC ([Candida] auris [16]) | MIC ([Candida] auris [19]) | MIC (Clavispora lusitaniae)
1.95 µg/mL: MIC ([Candida] auris [17]) | MIC ([Candida] haemuloni [30]) | MIC (Pichia kudriavzevii [31]) | MIC (Saccharomyces cerevisiae [33])
0.49 µg/mL: MIC (Candida albicans [6]) | MIC (Candida albicans [7]) | MIC (Aspergillus nidulans) | MIC ([Candida] auris [21]) | MIC ([Candida] auris [22]) | MIC ([Candida] auris [23]) | MIC ([Candida] auris [24]) | MIC (Candida duobushaemulonii [26])
0.24 µg/mL: MIC (Candida albicans [1]) | MIC (Pichia kudriavzevii [9]) | MIC (Cryptococcus neoformans) | MIC (Candida duobushaemulonii [27]) | MIC ([Candida] haemuloni [28])
Non-Toxic: Activity (J774.A1) | Activity (HEK293) | Activity (HepG2)
